Assay results as given in ChEMBL document CHEMBL4028913, “Discovery of Novel Potent VEGFR-2 Inhibitors Exerting Significant Antiproliferative Activity against Cancer Cell Lines” (J Med Chem, 2018).
Activity calls are given as the source filed them. The rule behind the calls is not given here.

Legend:
[1] = Potency index, ratio of sorafenib GI50 to test compound GI50 for human renal cancer cells; assay type: functional, Renal cancer cell
Procedure, shortened: (§1)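 GI50 is the concentration giving 50% reduction in net protein increase relative to control. Potency index is the reference-drug GI50 divided by the test-compound GI50.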

[2] = target: T1, Vascular endothelial growth factor receptor 2 (Homo sapiens, UniProt P35968)
HUVEC = experiment: Growth inhibition of HUVEC after 72 hrs by CellTiter-Glo assay; assay type: functional, cell-based; settings: Homo sapiens
Procedure, shortened: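 Cells in exponential phase seeded at 2000–4000 cells/well, then exposed 72 h at 37 °C, 5% CO2 with 0.1% final DMSO. Single-point screen at 10 μM final. […] Read-out was CellTiter-Glo luminescence.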

MOLT-4 = experiment: Cytotoxicity against human MOLT4 cells after 48 hrs by SRB assay; assay type: functional; settings: MOLT-4, 48 h
Procedure, shortened: (§2)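 NCI-60 panel; cells grown in RPMI 1640 with 5% FBS and 2 mM L-glutamine, plated at 5000–40 000 cells/well by doubling time, preincubated 24 h (37 °C, 5% CO2). Drug added at five concentrations, 1-log steps from 10−4 to 10−8 M, for 48 h. Fixed with TCA, stained with 0.4% SRB, absorbance read at 515 nm. Percent growth computed against time-zero and untreated controls; GI50, TGI and LC50 derived.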

NCI-H23 = experiment: Cytotoxicity against human NCI-H23 cells after 48 hrs by SRB assay; assay type: functional; settings: NCI-H23, 48 h; procedure, shortened: as §2
COLO 205 = experiment: Cytotoxicity against human COLO205 cells after 48 hrs by SRB assay; assay type: functional; settings: COLO 205, 48 h; procedure, shortened: as §2
HT-29 = experiment: Cytotoxicity against human HT-29 cells after 48 hrs by SRB assay; assay type: functional; settings: HT-29, 48 h; procedure, shortened: as §2
MDA-MB-435 = experiment: Cytotoxicity against human MDA-MB-435 cells after 48 hrs by SRB assay; assay type: functional; settings: MDA-MB-435, 48 h; procedure, shortened: as §2
SK-MEL-2 = experiment: Cytotoxicity against human SK-MEL-2 cells after 48 hrs by SRB assay; assay type: functional; settings: SK-MEL-2, 48 h; procedure, shortened: as §2
OVCAR-8 = experiment: Cytotoxicity against human OVCAR8 cells after 48 hrs by SRB assay; assay type: functional; settings: OVCAR-8, 48 h; procedure, shortened: as §2
786-0 = experiment: Cytotoxicity against human 786-0 cells after 48 hrs by SRB assay; assay type: functional; settings: 786-0, 48 h; procedure, shortened: as §2
SN12C = experiment: Cytotoxicity against human SN12C cells after 48 hrs by SRB assay; assay type: functional; procedure, shortened: as §2
TK-10 = experiment: Cytotoxicity against human TK10 cells after 48 hrs by SRB assay; assay type: functional; settings: TK-10, 48 h
Procedure, shortened: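 NCI-60 panel, five doses at 1-log steps from 10−4 to 10−8 M. Cells grown in RPMI 1640 with 5% FBS and 2 mM L-glutamine, seeded at 5000–40 000 cells/well and preincubated 24 h. Tz plates were TCA-fixed at drug addition. Drug exposure 48 h at 37 °C, then TCA fixation, 0.4% SRB stain and absorbance at 515 nm. GI50 taken from percent growth relative to Tz and control.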

[3] = Potency index, ratio of sorafenib GI50 to test compound GI50 for human prostate cancer cells; assay type: functional, Prostate cancer cell; procedure, shortened: as §1
[4] = target: Vascular endothelial growth factor receptor 3 (Homo sapiens) (UniProt P35916); experiment: Inhibition of human Flt4 at 0.5 uM relative to control
[5] = target: T1, Vascular endothelial growth factor receptor 2; settings: at 0.5 µM
[6] = read-out: LC50 (the source's name)

T1 sequence (P35968 whole entry): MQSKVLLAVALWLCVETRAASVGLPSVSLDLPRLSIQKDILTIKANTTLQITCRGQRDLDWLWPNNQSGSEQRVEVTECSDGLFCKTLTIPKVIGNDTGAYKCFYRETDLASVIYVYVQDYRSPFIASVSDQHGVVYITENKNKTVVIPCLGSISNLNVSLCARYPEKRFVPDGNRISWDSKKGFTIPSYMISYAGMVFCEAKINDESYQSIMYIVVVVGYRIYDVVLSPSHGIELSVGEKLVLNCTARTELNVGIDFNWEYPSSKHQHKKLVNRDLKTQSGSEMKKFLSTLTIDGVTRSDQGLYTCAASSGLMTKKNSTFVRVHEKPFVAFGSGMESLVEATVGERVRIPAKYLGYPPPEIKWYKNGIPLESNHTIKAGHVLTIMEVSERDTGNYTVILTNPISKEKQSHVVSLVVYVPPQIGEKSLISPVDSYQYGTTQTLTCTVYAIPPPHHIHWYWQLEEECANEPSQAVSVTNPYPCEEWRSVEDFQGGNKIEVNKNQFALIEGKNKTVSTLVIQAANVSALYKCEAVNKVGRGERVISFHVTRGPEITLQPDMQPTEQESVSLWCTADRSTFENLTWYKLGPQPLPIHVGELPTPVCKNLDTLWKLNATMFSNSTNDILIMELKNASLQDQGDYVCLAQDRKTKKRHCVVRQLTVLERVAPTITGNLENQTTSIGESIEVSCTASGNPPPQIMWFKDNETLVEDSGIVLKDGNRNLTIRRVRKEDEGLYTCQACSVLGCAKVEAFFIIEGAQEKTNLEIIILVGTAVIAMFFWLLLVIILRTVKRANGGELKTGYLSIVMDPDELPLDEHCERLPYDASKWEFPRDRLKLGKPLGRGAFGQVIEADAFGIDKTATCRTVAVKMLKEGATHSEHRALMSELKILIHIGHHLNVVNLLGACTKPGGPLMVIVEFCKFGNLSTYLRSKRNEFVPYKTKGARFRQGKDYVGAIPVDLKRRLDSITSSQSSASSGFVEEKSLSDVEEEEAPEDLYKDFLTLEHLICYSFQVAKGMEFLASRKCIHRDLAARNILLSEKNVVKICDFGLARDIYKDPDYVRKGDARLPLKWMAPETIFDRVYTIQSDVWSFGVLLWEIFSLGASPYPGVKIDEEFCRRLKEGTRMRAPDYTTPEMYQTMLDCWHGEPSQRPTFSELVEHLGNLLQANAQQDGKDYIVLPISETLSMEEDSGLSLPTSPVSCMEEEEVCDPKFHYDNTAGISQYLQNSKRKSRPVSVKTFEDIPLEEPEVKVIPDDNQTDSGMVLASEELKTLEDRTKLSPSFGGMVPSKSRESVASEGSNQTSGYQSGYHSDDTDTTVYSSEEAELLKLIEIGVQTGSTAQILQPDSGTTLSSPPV
Vascular endothelial growth factor receptor 3 (Homo sapiens), sequence (P35916 whole entry): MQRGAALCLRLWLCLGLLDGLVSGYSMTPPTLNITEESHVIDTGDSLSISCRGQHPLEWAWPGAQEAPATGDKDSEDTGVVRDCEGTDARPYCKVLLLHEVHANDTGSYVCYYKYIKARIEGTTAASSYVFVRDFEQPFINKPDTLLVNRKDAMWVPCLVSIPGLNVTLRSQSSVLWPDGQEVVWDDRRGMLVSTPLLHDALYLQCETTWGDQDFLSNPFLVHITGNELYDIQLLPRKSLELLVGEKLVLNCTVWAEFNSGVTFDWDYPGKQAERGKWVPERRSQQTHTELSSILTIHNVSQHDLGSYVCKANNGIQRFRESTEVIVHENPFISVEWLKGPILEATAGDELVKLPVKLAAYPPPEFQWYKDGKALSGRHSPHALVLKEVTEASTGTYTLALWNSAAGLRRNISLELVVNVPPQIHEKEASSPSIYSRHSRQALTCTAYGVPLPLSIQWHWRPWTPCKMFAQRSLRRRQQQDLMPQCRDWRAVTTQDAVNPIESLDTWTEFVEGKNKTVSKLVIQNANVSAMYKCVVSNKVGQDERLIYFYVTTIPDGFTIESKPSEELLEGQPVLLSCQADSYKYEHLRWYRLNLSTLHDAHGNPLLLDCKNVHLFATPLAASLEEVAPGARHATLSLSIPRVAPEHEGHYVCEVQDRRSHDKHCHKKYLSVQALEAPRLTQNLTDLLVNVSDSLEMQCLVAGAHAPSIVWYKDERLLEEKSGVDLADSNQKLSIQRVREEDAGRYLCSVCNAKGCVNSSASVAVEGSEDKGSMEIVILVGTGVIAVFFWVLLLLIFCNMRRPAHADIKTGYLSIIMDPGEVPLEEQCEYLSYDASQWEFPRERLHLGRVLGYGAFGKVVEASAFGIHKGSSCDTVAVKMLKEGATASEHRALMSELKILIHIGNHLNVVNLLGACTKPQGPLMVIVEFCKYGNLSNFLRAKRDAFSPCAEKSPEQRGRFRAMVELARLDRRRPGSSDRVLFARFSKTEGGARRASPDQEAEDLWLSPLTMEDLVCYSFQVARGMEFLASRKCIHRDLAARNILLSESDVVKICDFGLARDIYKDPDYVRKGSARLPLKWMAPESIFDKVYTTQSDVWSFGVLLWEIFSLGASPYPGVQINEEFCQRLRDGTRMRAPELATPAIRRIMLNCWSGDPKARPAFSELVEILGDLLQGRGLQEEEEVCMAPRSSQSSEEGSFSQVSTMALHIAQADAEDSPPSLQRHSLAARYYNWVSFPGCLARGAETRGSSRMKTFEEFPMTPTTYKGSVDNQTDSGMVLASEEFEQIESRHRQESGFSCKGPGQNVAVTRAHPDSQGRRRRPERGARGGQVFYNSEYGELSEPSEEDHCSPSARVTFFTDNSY

Compound: COc1cc2ncnc(Oc3ccc(NC(=O)Nc4ccc(CN5CCOCC5)c(C(F)(F)F)c4)c4ccccc34)c2cc1OC
- RatioGI50 [1]: 9.5
- IC50 [2]: 0.0334 µM
- IC50 (HUVEC): 0.63 µM
- GI50 (MOLT-4): 0.19 µM
- TGI (MOLT-4): 1.82 µM
- CC50 (MOLT-4; [6]): > 100 µM
- GI50 (NCI-H23): 0.62 µM
- TGI (NCI-H23): 3.98 µM
- CC50 (NCI-H23; [6]): > 100 µM
- GI50 (COLO 205): 0.38 µM
- TGI (COLO 205): 3.39 µM
- CC50 (COLO 205; [6]): > 100 µM
- GI50 (HT-29): 0.45 µM
- TGI (HT-29): 13.2 µM
- CC50 (HT-29; [6]): > 100 µM
- GI50 (MDA-MB-435): 0.37 µM
- TGI (MDA-MB-435): 3.39 µM
- CC50 (MDA-MB-435; [6]): 33.9 µM
- GI50 (SK-MEL-2): 1.48 µM
- TGI (SK-MEL-2): 13.8 µM
- CC50 (SK-MEL-2; [6]): > 100 µM
- GI50 (OVCAR-8): 0.4 µM
- TGI (OVCAR-8): 9.55 µM
- CC50 (OVCAR-8; [6]): > 100 µM
- GI50 (786-0): 0.79 µM
- TGI (786-0): 5.37 µM
- CC50 (786-0; [6]): 26.9 µM
- GI50 (SN12C): 0.29 µM
- TGI (SN12C): 1.86 µM
- CC50 (SN12C; [6]): 13.2 µM
- GI50 (TK-10): 0.38 µM
- TGI (TK-10): 5.89 µM
- CC50 (TK-10; [6]): 35.5 µM
- RatioGI50 [3]: 1.6
- inhibition [4]: Active
- inhibition [5]: Active
